Source: ChEMBL document CHEMBL1129536, “Nucleoside analogs. 14. The synthesis of antitumor activity in mice of molecular combinations of 5-fluorouracil and N-(2-Chloroethyl)-N-nitrosourea moieties separated by a three-carbon chain” (1996)

Legend:
MAC15A [1] = assay: Antitumor effect against MAC15A Tumors was determined by the percent of median survival times of treated animals to median survival times of control animals by arachis oil at dose 100 mg/kg; details: Mus musculus
Mus musculus [2] = assay: Antitumor effect against Colon 38 Adenocarcinoma was determined by the percent of median tumor volume of treated animals to median tumor volume of control animals by saline at dose 50 mg/kg; assay type: functional
MAC13 [3] = assay: Antitumor effect against MAC13 Tumors was determined by the percent of mean weight of treated tumors to mean weight of control tumors by arachis oil at dose 50 mg/kg; assay type: functional, Mus musculus
MAC13 [4] = assay: Antitumor effect against MAC13 Tumors was determined by no. deaths/treated of mice by arachis oil at dose 50 mg/kg; no of deaths/treated 0/5; assay type: functional, Mus musculus
MAC13 [5] = assay: Antitumor effect against MAC13 Tumors was determined by no. deaths/treated of mice by 10% DMSO/arachis oil at dose 100 mg/kg; no of deaths/treated 0/5; assay type: functional, Mus musculus
MAC13 [6] = assay: Antitumor effect against MAC13 Tumors was determined by the percent of mean weight of treated tumors to mean weight of control tumors by 10% DMSO/arachis oil at dose 100 mg/kg; assay type: functional, Mus musculus
Summary of the method: (§1)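 MAC 13 tumors were grown in mice. Two days after transplantation, at about 2 mm³, mice were allocated by restricted randomization. Compounds were made up fresh and given ip at 0.1 mL/10 g body weight. Tumor weight was measured 21 days later, and T/C % was the mean treated tumor weight over the mean control weight; deaths among treated mice were recorded.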

MAC15A [7] = assay: Antitumor effect against MAC15A Tumors was determined by the percent of median survival times of treated animals to median survival times of control animals by 10% DMSO/arachis oil at dose 100 mg/kg; details: Mus musculus
[8] = Antitumor effect against MCa Mammary Carcinoma was determined by the percent of median survival times of treated animals to median survival times of control animals by 10%DMSO/water at dose 100 mg/kg; assay type: functional, Mus musculus
Mus musculus [9] = assay: Antitumor effect against Colon 38 Adenocarcinoma was determined by the percent of median tumor volume of treated animals to median tumor volume of control animals by saline at dose 100 mg/kg; assay type: functional
Summary of the method: (§2)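 Colon 38 adenocarcinoma, serially maintained in C57Bl/6 mice, was implanted as 3 mm × 3 mm fragments sc in B6D2F1 mice (19-22 g) on day 0. Compounds were made fresh on the day of injection, either dissolved in saline (0.9% NaCl) or suspended in saline with Tween 80 […], and given ip. T/C was the median tumor volume of treated over untreated controls; T/C <42% counted as activity.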

MAC15A [10] = assay: Antitumor effect against MAC15A Tumors was determined by the percent of median survival times of treated animals to median survival times of control animals by arachis oil at dose 50 mg/kg; details: Mus musculus
[11] = Antitumor effect against MCa Mammary Carcinoma was determined by the percent of median survival times of treated animals to median survival times of control animals by 10%DMSO/water at dose 150 mg/kg; assay type: functional, Mus musculus
MAC13 [12] = assay: Antitumor effect against MAC13 Tumors was determined by the percent of mean weight of treated tumors to mean weight of control tumors by 10% ethanol/arachis oilat dose 100 mg/kg; assay type: functional, Mus musculus
Summary of the method: as §1

MAC13 [13] = assay: Antitumor effect against MAC13 Tumors was determined by no. deaths/treated of mice by 10% ethanol/arachis oil at dose 100 mg/kg; no of deaths/treated 0/5; assay type: functional, Mus musculus
MAC15A [14] = assay: Antitumor effect against MAC15A Tumors was determined by the percent of median survival times of treated animals to median survival times of control animals by 10% ethanol/arachis oil at dose 100 mg/kg; details: Mus musculus
MAC13 [15] = assay: Antitumor effect against MAC13 Tumors was determined by no. deaths/treated of mice by arachis oil at dose 135 mg/kg; no of deaths/treated 0/5; assay type: functional, Mus musculus
[16] = Antitumor effect against MCa Mammary Carcinoma was determined by the percent of median survival times of treated animals to median survival times of control animals by 10%DMSO/water at dose 80 mg/kg; assay type: functional, Mus musculus
MAC13 [17] = assay: Antitumor effect against MAC13 Tumors was determined by the percent of mean weight of treated tumors to mean weight of control tumors by arachis oil at dose 135 mg/kg; assay type: functional, Mus musculus
Summary of the method: as §1

MAC15A [18] = assay: Antitumor effect against MAC15A Tumors was determined by the percent of median survival times of treated animals to median survival times of control animals by arachis oil at dose 90 mg/kg; details: Mus musculus
MAC13 [19] = assay: Antitumor effect against MAC13 Tumors was determined by the percent of mean weight of treated tumors to mean weight of control tumors by arachis oil at dose 200 mg/kg; assay type: functional, Mus musculus
Summary of the method: as §1

MAC15A [20] = assay: Antitumor effect against MAC15A Tumors was determined by the percent of median survival times of treated animals to median survival times of control animals by arachis oil at dose 200 mg/kg; details: Mus musculus
MAC13 [21] = assay: Antitumor effect against MAC13 Tumors was determined by no. deaths/treated of mice by arachis oil at dose 200 mg/kg; no of deaths/treated 0/10; assay type: functional, Mus musculus
MAC15A [22] = assay: Antitumor effect against MAC15A Tumors was determined by the percent of median survival times of treated animals to median survival times of control animals by 10% DMSO/arachis oil at dose 200 mg/kg; details: Mus musculus
MAC13 [23] = assay: Antitumor effect against MAC13 Tumors was determined by no. deaths/treated of mice by arachis oil at dose 200 mg/kg; no of deaths/treated 0/5; assay type: functional, Mus musculus
Mus musculus [24] = assay: Antitumor effect against Colon 38 Adenocarcinoma was determined by the percent of median tumor volume of treated animals to median tumor volume of control animals by saline/Tween 80(9/1)at dose 100 mg/kg; assay type: functional
Summary of the method: as §2

MAC15A [25] = assay: Antitumor effect against MAC15A Tumors was determined by the percent of median survival times of treated animals to median survival times of control animals by arachis oil at dose 62.5 mg/kg; details: Mus musculus
[26] = Antitumor effect against MCa Mammary Carcinoma was determined by the percent of median survival times of treated animals to median survival times of control animals by 10%DMSO/water at dose 60 mg/kg; assay type: functional, Mus musculus
MAC13 [27] = assay: Antitumor effect against MAC13 Tumors was determined by no. deaths/treated of mice by arachis oil at dose 31.25 mg/kg; no of deaths/treated 0/10; assay type: functional, Mus musculus
MAC13 [28] = assay: Antitumor effect against MAC13 Tumors was determined by the percent of mean weight of treated tumors to mean weight of control tumors by arachis oil at dose 31.25 mg/kg; assay type: functional, Mus musculus
MAC15A [29] = assay: Antitumor effect against MAC15A Tumors was determined by the percent of median survival times of treated animals to median survival times of control animals by arachis oil at dose 300 mg/kg; details: Mus musculus
Mus musculus [30] = assay: Antitumor effect against Colon 38 Adenocarcinoma was determined by the percent of median tumor volume of treated animals to median tumor volume of control animals by saline/Tween 80(9/1) at dose 100 mg/kg; assay type: functional
Summary of the method: as §2

Mus musculus [31] = assay: Antitumor effect against Colon 38 Adenocarcinoma was determined by the percent of median tumor volume of treated animals to median tumor volume of control animals by saline/Tween 80(9/1) at dose 50 mg/kg; assay type: functional
Summary of the method: as §2

MAC13 [32] = assay: Antitumor effect against MAC13 Tumors was determined by no. deaths/treated of mice by arachis oil at dose 100 mg/kg; no of deaths/treated 0/5; assay type: functional, Mus musculus
MAC13 [33] = assay: Antitumor effect against MAC13 Tumors was determined by the percent of mean weight of treated tumors to mean weight of control tumors by arachis oil at dose 100 mg/kg; assay type: functional, Mus musculus
Summary of the method: as §1

MAC13 [34] = assay: Antitumor effect against MAC13 Tumors was determined by no. deaths/treated of mice by arachis oil at dose 150 mg/kg; no of deaths/treated 0/5; assay type: functional, Mus musculus
MAC13 [35] = assay: Antitumor effect against MAC13 Tumors was determined by the percent of mean weight of treated tumors to mean weight of control tumors by arachis oil at dose 150 mg/kg; assay type: functional, Mus musculus
Summary of the method: as §1

MAC15A [36] = assay: Antitumor effect against MAC15A Tumors was determined by the percent of median survival times of treated animals to median survival times of control animals by saline at dose 20 mg/kg; details: Mus musculus
MAC13 [37] = assay: Antitumor effect against MAC13 Tumors was determined by no. deaths/treated of mice by 10% ethanol/arachis oil at dose 20 mg/kg; no of deaths/treated 0/5; assay type: functional, Mus musculus
MAC13 [38] = assay: Antitumor effect against MAC13 Tumors was determined by the percent of mean weight of treated tumors to mean weight of control tumors by 10% ethanol/arachis oil at dose 20 mg/kg; assay type: functional, Mus musculus
Summary of the method: as §1

COC(CNC(=O)N(CCCl)N=O)n1c(=O)[nH]cc(F)c1=O (stereo not given)
T/C (MAC15A [1]): >850%
T/C (Mus musculus [2]): 17%
T/C (MAC13 [3]): 11%
No. deaths/treated (MAC13 [4]): 0

COC(CCNC(=O)N(CCCl)N=O)n1c(=O)[nH]cc(F)c1=O (stereo not given)
No. deaths/treated (MAC13 [5]): 0
T/C (MAC13 [6]): 1%
T/C (MAC15A [7]): 360%

COC(CNC(=O)N(CCCl)N=O)n1cc(F)c(=O)[nH]c1=O (stereo not given)
T/C [8]: 311%
T/C (Mus musculus [9]): 38%
T/C (MAC13 [3]): 7%
T/C (MAC15A [10]): 200%
No. deaths/treated (MAC13 [4]): 0

O=NN(CCCl)C(=O)NCCC(OCCO)n1cc(F)c(=O)[nH]c1=O (stereo not given)
T/C [11]: 168%
T/C (MAC13 [12]): 23%
No. deaths/treated (MAC13 [13]): 0
T/C (MAC15A [14]): 233%

CSC(CCNC(=O)N(CCCl)N=O)n1cc(F)c(=O)[nH]c1=O (stereo not given)
T/C (Mus musculus [9]): 63%
No. deaths/treated (MAC13 [15]): 0
T/C [16]: 195%
T/C (MAC13 [17]): 0%
T/C (MAC15A [18]): 200%

O=NN(CCCl)C(=O)NCCOC(CCNC(=O)c1ccccc1C(=O)O)n1cc(F)c(=O)[nH]c1=O (stereo not given)
T/C [8]: 121%
T/C (MAC13 [19]): 103%
T/C (MAC15A [20]): 148%
No. deaths/treated (MAC13 [21]): 0

O=NN(CCCl)C(=O)NCCC(SCC(=O)O)n1cc(F)c(=O)[nH]c1=O (stereo not given)
T/C (MAC13 [19]): 31%
T/C (MAC15A [22]): 275%
No. deaths/treated (MAC13 [23]): 0
T/C (Mus musculus [24]): 0%

COC(CCNC(=O)N(CCCl)N=O)n1c(=O)cc[nH]c1=O (stereo not given)
No. deaths/treated (MAC13 [5]): 0
T/C (MAC13 [6]): 43%
T/C (MAC15A [7]): 200%

CSC(CNC(=O)N(CCCl)N=O)n1cc(F)c(=O)[nH]c1=O (stereo not given)
T/C (MAC15A [25]): 156%
T/C (Mus musculus [9]): 0%
T/C [26]: 189%
No. deaths/treated (MAC13 [27]): 0
T/C (MAC13 [28]): 122%

CC(C)(C)OC(CCNC(=O)N(CCCl)N=O)n1cc(F)c(=O)[nH]c1=O (stereo not given)
T/C (MAC15A [29]): 280%
T/C (MAC13 [19]): 1%
T/C (Mus musculus [30]): 42%
No. deaths/treated (MAC13 [23]): 0

O=NN(CCCl)C(=O)NCCC(n1cc(F)c(=O)[nH]c1=O)n1c(=O)[nH]cc(F)c1=O (stereo not given)
No. deaths/treated (MAC13 [5]): 0
T/C (MAC13 [6]): 87%
T/C (MAC15A [7]): 182%

O=NN(CCCl)C(=O)NCCOC(CCO)n1cc(F)c(=O)[nH]c1=O (stereo not given)
T/C (MAC15A [1]): 136%
T/C (Mus musculus [31]): 68%
No. deaths/treated (MAC13 [32]): 0
T/C (MAC13 [33]): 27%

COC(CCNC(=O)N(CCCl)N=O)n1cc(F)c(=O)[nH]c1=O (stereo not given)
T/C (MAC15A [1]): 233%
No. deaths/treated (MAC13 [34]): 0
T/C (Mus musculus [9]): 47%
T/C (MAC13 [35]): 0.8%

CC1CCC(NC(=O)N(CCCl)N=O)CC1 (stereo not given) [SEMUSTINE]
T/C (MAC15A [36]): 154%
No. deaths/treated (MAC13 [37]): 0
T/C (MAC13 [38]): 8%
